EP2 modulator: modulates human prostaglandin E2 receptor EP2 signaling. P43116. EP2-expressing cells, cAMP HTRF FRET, PGE2 co-stimulation. induction, % at 25 µM. actives 0.83% (n = 260,000). AID 940;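 active = compounds whose cAMP rise, as percent of the full-agonist control response, exceeds 60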;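 also: rat C6 glioma line stably carrying human EP2 under a CMV promoter; the protocol text gives 20 µM as final concentration; 100% = response of wells given 1 µM PGE2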
EP2 antag: inhibitors of human EP2 prostaglandin E2 receptor; actives 0.52% (n = 260,000); inhibition, % at 25 µM; C6 glioma cells expressing human EP2, cAMP TR-FRET; cells stimulated with saturating PGE2; AID 1422; P43116;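 active = percent inhibition above 40 after rounding to a whole number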;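 also: rat C6 glioma host cells with rolipram phosphodiesterase inhibitor present; the protocol text gives 20 µM as final concentration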
OX1R antag-1: OX1R (human) antagonism; O43613; OX1R-expressing cells, FRET antagonist read-out; inhibition, % at 6.6 µM; actives 1.8% (n = 330,000); AID 485270; in the data active = inhibition mostly above about 38%, no sharp cut-off; inactive = mostly below about 40%;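 also: 0% = agonist challenge alone and 100% = reference antagonist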
OX1R antag-2: blocks the human orexin 1 receptor. actives 0.43% (n = 330,000). CHO/OX1R cells, Fluo-8 calcium fluorescence, orexin A. inhibition, % at 5 µM. O43613;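 active = inhibition above its plate's threshold, mean inhibition of all tested compounds on the plate plus 3 SD, cut at about 37% in these data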;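 also: 0% = orexin A challenge wells and 100% = SB-334867-A antagonist wells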
GPR7 antagonist: human neuropeptides B/W receptor 1 antagonism. P48145. GPR7-expressing cells, fluorescence antagonist assay. inhibition, % at 4.4 µM. actives 1.1% (n = 290,000). AID 1861; in the data active = inhibition above about 16%, passing the limit was not always enough;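 also: cells stimulated with the agonist NPW; 0% = agonist with vehicle and 100% = vehicle without agonist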
Target sequence (P48145 whole entry, looked up): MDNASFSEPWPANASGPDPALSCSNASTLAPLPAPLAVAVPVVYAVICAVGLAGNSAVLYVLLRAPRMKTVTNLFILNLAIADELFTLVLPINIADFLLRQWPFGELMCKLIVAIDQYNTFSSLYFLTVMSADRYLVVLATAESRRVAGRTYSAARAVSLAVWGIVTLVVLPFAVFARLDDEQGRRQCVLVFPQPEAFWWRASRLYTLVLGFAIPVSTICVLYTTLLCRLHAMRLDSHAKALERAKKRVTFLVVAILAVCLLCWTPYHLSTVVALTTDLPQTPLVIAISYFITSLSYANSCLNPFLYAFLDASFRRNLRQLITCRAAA
CHO parental Ca: counter-screen for OX1R antagonists: effect in parental CHO cells. inhibition, % at 5.6 µM. parental CHO-K1, ATP-induced calcium, Fluo-8 fluorescence. actives 0.63% (n = 330,000). AID 463079;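 active = inhibition above that plate's mean sample inhibition plus 3 SD, cut at about 26% in these data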;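 also: 0% = ATP-challenged DMSO wells and 100% = DMSO wells without ATP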
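Assay system: untransfected parental CHO cell line. Also added: ATP agonist challenge. Dosing: one dose, 5.6 µM nominal. Measured by: Fluo-8 fluorescence. Read-out: % inhibition. Benchmarks: ATP wells versus no-ATP DMSO wells. Repeats: no replicates.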
GPR7 antag cf: human GPR7 antagonism, confirmation assay; shares compounds with GPR7 antagonist; GPR7-expressing cells, calcium fluorescence antagonist mode; inhibition, % at 4.4 µM; actives 52% (n = 2,400); in the data active = inhibition above about 24%;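 also: stimulated with the GPR7 agonist NPW; 0% = agonist plus vehicle and 100% = vehicle alone without agonist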
MCHR1 antagonist: counter-screen for GPR7 antagonists: antagonists of human MCHR1. shares compounds with GPR7 antagonist. MCHR1-expressing cells, fluorescence antagonist assay. inhibition, % at 4.4 µM. actives 62% (n = 2,400); in the data active = inhibition above about 22%;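 also: 0% = vehicle with agonist and 100% = vehicle without agonist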
Starred values were filed as active, the others as inactive. Compounds with a hit are over-represented: about 3.7% of the library has one in this group of screens.

Screening COc1ccc(N2CCCn3c2nc2c3c(=O)n(CCCc3ccccc3)c(=O)n2C)cc1 returned EP2 modulator 2, OX1R antag-1 11, OX1R antag-2 -27, GPR7 antagonist -4 and CHO parental Ca -36.
Screening O=C(Nc1ccc(Cl)cc1)Nc1csc([N+](=O)[O-])c1 returned EP2 modulator -34, EP2 antag 12, OX1R antag-1 83*, OX1R antag-2 65*, GPR7 antagonist 24*, CHO parental Ca 65*, GPR7 antag cf 57* and MCHR1 antagonist 67*.
`COc1ccc(OCc2nnc(SCC(=O)N3CCCC3)o2)cc1` gave EP2 modulator -32, EP2 antag 13, OX1R antag-1 12, OX1R antag-2 -26, GPR7 antagonist 24*, CHO parental Ca -8, GPR7 antag cf -1 and MCHR1 antagonist 7.
C/C=C(\C)C(=O)OC1c2c(ccc3ccc(=O)oc23)OC(C)(C)C1OC(C)=O (stereo unspecified) was read as EP2 modulator -42, EP2 antag 15, OX1R antag-1 26, OX1R antag-2 28, GPR7 antagonist -8 and CHO parental Ca 3.
`CCCN(CC(=O)Nc1c(C)cccc1CC)C(=O)SCC` gave EP2 modulator 22, EP2 antag 13, OX1R antag-1 12, OX1R antag-2 1, GPR7 antagonist 17 and CHO parental Ca -16.
`CCC(C)(C)n1nnnc1C(c1cc(OC)ccc1OC)N1CCN(Cc2ccccc2)CC1` (stereo unspecified) gave EP2 modulator 32, EP2 antag 4, OX1R antag-1 12, OX1R antag-2 -46, GPR7 antagonist 27*, CHO parental Ca -31, GPR7 antag cf 31* and MCHR1 antagonist 43*.
For CCNC(=S)Nc1ccc(Oc2ccccc2)cc1 the results were EP2 antag 14, OX1R antag-1 17, OX1R antag-2 -9, GPR7 antagonist 12 and CHO parental Ca -16.
Screening COCCNC(=O)c1cccc(NC(=O)C2=C(C)OCCS2)c1 returned OX1R antag-1 8, OX1R antag-2 -13, GPR7 antagonist 4 and CHO parental Ca -4.
Screening Cc1ccc(C2c3[nH]c4ccccc4c3C[C@H]3C(=O)N(c4ccccc4C(=O)NCCN4CCOCC4)C(=O)N23)cc1 (stereo partly specified) returned OX1R antag-1 9, OX1R antag-2 -12, GPR7 antagonist 28*, CHO parental Ca -7, GPR7 antag cf 7 and MCHR1 antagonist 22*.
Screening O=C(c1cc(-c2ccccc2Cl)on1)N1CCCC1 returned OX1R antag-1 16, OX1R antag-2 -25, GPR7 antagonist 27*, CHO parental Ca -7, GPR7 antag cf 17 and MCHR1 antagonist 7.
For COc1ccc(/C=C/C(=O)OCC(=O)NC2CCCC(C)C2C)cc1 (stereo unspecified) the results were OX1R antag-1 12, OX1R antag-2 -21 and CHO parental Ca -5.
For O=c1c(-c2ccccc2)c(O)c2c(n1-c1ccccc1)CCCC2 the results were EP2 modulator 12, EP2 antag 12, OX1R antag-1 0, OX1R antag-2 11, GPR7 antagonist 0 and CHO parental Ca -3.
Screening O=C1Nc2cc(C(=O)NCCCN3CCOCC3)ccc2S/C1=C/c1ccccc1F returned OX1R antag-1 25, OX1R antag-2 -7, GPR7 antagonist 40*, CHO parental Ca -11, GPR7 antag cf 33* and MCHR1 antagonist 28*.
Screening COc1ccc(OCC(=O)Nc2ccc(N3CCN(C(=O)C(C)C)CC3)c(Cl)c2)cc1 returned EP2 modulator -38 and EP2 antag 3.
